Paper PMC8494022 (Chemical Science, 2021)

Columns and labels:
[1] = system: CT26 cells; assay: Cellular uptake of FITC-labeled albumin with endocytosis inhibitors; format: cell-based, murine (Balb/c); conditions: 1 h inhibitor pretreatment, uptake after 3 h
[2] = Reduction kinetics with ascorbic acid by NMR; format: physicochemical; conditions: 100 μM, ascorbic acid 10 eq., cell-free, pD 7.4, 37°C
[3] = cited from earlier work
[4] = system: CT26 cells; assay: Cytotoxicity, MTT-based cell viability assay; design: species or system murine (Balb/c)
Procedure, shortened: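 MTT-based viability of CT26 cells after 72 h drug exposure, alone or with 100 μM ascorbic acid co-treatment. Values are means ± SD of one representative experiment run in triplicates.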

[5] = system: CT26 tumors; assay: Histological evaluation of treated tumors; format: in vivo, Balb/c mice; conditions: tumors day 12, H&E-stained
Procedure, shortened: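 CT26-bearing BALB/c mice dosed i.v. twice weekly for two weeks, equimolar to 9 mg kg−1 oxaliplatin. Tumors were collected on day 12, 24 h after the last dose. Apoptotic and mitotic cells were counted in H&E sections. Percentages of cleaved caspase-3-positive and Ki-67-positive cells were scored by image analysis. One-way ANOVA with Dunnett's test.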

[6] = system: CT26 tumors; assay: Allograft anticancer activity experiments; format: in vivo; conditions: CT26-bearing BALB/c mice
Procedure, shortened: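 CT26 allografts in immune-competent BALB/c mice; test compounds and oxaliplatin given i.v. twice weekly for two weeks at doses equimolar to 9 mg kg−1 oxaliplatin. Body weight was followed. Tumor growth is reported as mean ± SEM and compared by two-way ANOVA. Overall survival was plotted as Kaplan–Meier curves and compared by log-rank test with Mantel–Cox posttest.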

[7] = system: CT26 cells; assay: Cellular platinum uptake determined by ICP-MS; format: cell-based, murine (Balb/c); conditions: MβCD, CHP, EIPA 1 h pretreatment, uptake after 3 h
[8] = Pharmacokinetic of single dose in serum; format: in vivo, Balb/c mice
Procedure, shortened: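 Naive BALB/c mice (n = 4 per group) received a single i.v. dose equimolar to 9 mg kg−1 oxaliplatin. Serum was sampled between 0.08 h and 336 h, and serum versus blood clot was compared at 24 h. Platinum was quantified by ICP-MS and used for concentration–time curves, AUC and terminal elimination half-life.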

Q: With `CCN(c1nc(N)c(C(=O)NC(=N)N)nc1Cl)C(C)C` [EIPA, 5-(N-ethyl-N-isopropyl)amiloride] as the compound, how does the “impact on uptake of FITC-labeled albumin” value [1] read?
A: Its value is “had no impact on albumin uptake”.

Q: For `CC(=O)[O][Pt]([NH2])([Cl])([Cl])([NH]C1CCCCC1)[O]C(C)=O` [Satraplatin, satraplatin], which “time to complete reduction” value [2] is on record?
A: Its value is under 24 h.

Q: Which “in vivo elimination half-life” value [3] does the source give for `COc1cccc2c1C(=O)c1c(O)c3c(c(O)c1C2=O)C[C@@](O)(/C(CO)=N/NC(=O)CCCCCN1C(=O)C=CC1=O)C[C@@H]3O[C@H]1C[C@H](N)[C@H](O)[C@H](C)O1` [aldoxorubicin] here?
A: The value was 2.3 h.

Q: What about the “time at which tumor accumulation reached a plateau” value ([3]; no further increase during the next 24 h) of the same compound?
A: Its value is 2 h.

Q: What does the source list for `COc1cccc2c1C(=O)c1c(O)c3c(c(O)c1C2=O)C[C@@](O)(C(=O)CO)C[C@@H]3O[C@H]1C[C@H](N)[C@H](O)[C@H](C)O1` [doxorubicin]?
A: concentration in blood, share of the initial amount ([3]; 15 min after i.v. injection): less than 2%; in vivo elimination half-life [3]: in the order of minutes

Q: Which results are given for `O=C1[O][Pt]2([NH][C@@H]3CCCC[C@H]3[NH]2)[O]C1=O` [oxaliplatin]?
A: impact of ascorbic acid co-treatment on activity (cell viability) ([4]; 100 μM AA, 72 h): no relevant impact; IC50 ([4]; after 72 h): ~3.5 µM; change of mitotic cells [5]: significant increase of mitotic cells; impact on tumor growth ([6]; i.v. twice a week for two weeks, equimolar to 9 mg kg−1 oxaliplatin): significant activity; day at which treated tumors progressed again ([6]; same scheme): ~15 days; impact of endocytosis inhibitors on cellular drug uptake [7]: neither accumulation of oxaliplatin nor KP2157 were affected by endocytosis inhibition; serum concentration at first sampling time point relative to KP2156 ([8]; 5 min, equimolar application): drastically lower than for KP2156; total clearance relative to KP2156 ([8]; single i.v. dose): at least one order of magnitude higher than that of KP2156; terminal elimination half-life (t ½) ([8]; single i.v. dose equimolar to 9 mg kg−1 oxaliplatin): 32.5 h

Q: For methyl-β-cyclodextrin [MßCD], which “impact on uptake of FITC-labeled albumin” value [1] is on record?
A: The value was “significantly reduced”.
